Test results from ChEMBL document CHEMBL5260806, “Hydrogen peroxide activated quinone methide precursors with enhanced DNA cross-linking capability and cytotoxicity towards cancer cells” (Eur J Med Chem, 2017).
The source made the active and inactive calls. The calls are words filed in the database; no cut-off is given here.

Columns and labels:
A498 = test: Anticancer activity against human A498 cells assessed as cell growth inhibition at 10 uM incubated for 48 hrs by sulforhodamine B assay; format: functional; conditions: read-out: GI
Method in brief: (§1)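 NCI-60 screen: cell lines grown in RPMI 1640 with 5% FBS and 2 mM L-glutamine, plated in 96-well plates at 5,000–40,000 cells/well depending on doubling time. Each line has one single-dose arm at 10 µM and one dose-response arm giving GI50.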

HCT-116 [1] = test: Anticancer activity against human HCT-116 cells assessed as cell growth inhibition incubated for 48 hrs by sulforhodamine B assay; format: functional; method in brief: as §1
K562 = test: Anticancer activity against human K562 cells assessed as cell growth inhibition at 10 uM incubated for 48 hrs by sulforhodamine B assay; format: functional; conditions: read-out: GI; method in brief: as §1
HCC 2998 [2] = test: Anticancer activity against human HCC 2998 cells assessed as cell growth inhibition incubated for 48 hrs by sulforhodamine B assay; format: functional; method in brief: as §1
NCI-H460 = test: Anticancer activity against human NCI-H460 cells assessed as cell growth inhibition at 10 uM incubated for 48 hrs by sulforhodamine B assay; format: functional; conditions: read-out: GI
Method in brief: (§2)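 NCI DTP 60-cell-line screen run at National Cancer Institute. Cells grown in RPMI 1640 with 5% fetal bovine serum and 2 mM L-glutamine, seeded at 5,000–40,000 cells/well depending on doubling time. Single-dose screen at 10 µM gives growth percentage; dose-response series gives GI50.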

HOP-92 = test: Anticancer activity against human HOP-92 cells assessed as cell growth inhibition at 10 uM incubated for 48 hrs by sulforhodamine B assay; format: functional; conditions: read-out: GI; method in brief: as §1
COLO 205 = test: Anticancer activity against human COLO 205 cells assessed as cell growth inhibition at 10 uM incubated for 48 hrs by sulforhodamine B assay; format: functional; conditions: read-out: GI; method in brief: as §1
ACHN = test: Anticancer activity against human ACHN cells assessed inhibition of cell growth after 48 hrs by CellTiter-Glo luminescent assay; format: functional, cell-based
Method in brief: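 Renal lines grown in RPMI 1640 with 5% FBS and 2 mM L-glutamine, plated at 5,000–10,000 cells/well in 384-well plates and held 2–3 h at 37 °C, 5% CO2. Compounds were made as 20 mM DMSO stocks, given as ten 2-fold serial dilutions diluted 1:100 into cells, and incubated 48 h. Read-out was CellTiter-Glo luminescence after 10 min at room temperature.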

TK-10 [3] = test: Anticancer activity against human TK-10 cells assessed inhibition of cell growth after 48 hrs by CellTiter-Glo luminescent assay; format: functional, cell-based; conditions: TK-10, 48 h
Method in brief: (§3)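 Renal lines grown in RPMI 1640 with 5% FBS and 2 mM L-glutamine, seeded into 384-well plates at 5,000–10,000 cells/well, held 2–3 h at 37 °C, 5% CO2. DMSO stocks (20 mM) serially halved ten times and added at 1:100. Cells exposed 48 h at 37 °C; CellTiter-Glo added, 10 min at room temperature, luminescence read.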

UO-31 = test: Anticancer activity against human UO-31 cells assessed as cell growth inhibition at 10 uM incubated for 48 hrs by sulforhodamine B assay; format: functional; conditions: read-out: GI
SK-OV-3 [4] = test: Anticancer activity against human SK-OV-3 cells assessed as cell growth inhibition at 10 uM incubated for 48 hrs by sulforhodamine B assay; format: functional; conditions: read-out: GI; method in brief: as §2
SF-295 = test: Anticancer activity against human SF-295 cells assessed as cell growth inhibition at 10 uM incubated for 48 hrs by sulforhodamine B assay; format: functional; conditions: read-out: GI; method in brief: as §2
OVCAR-5 = test: Anticancer activity against human OVCAR-5 cells assessed as cell growth inhibition at 10 uM incubated for 48 hrs by sulforhodamine B assay; format: functional; conditions: read-out: GI; method in brief: as §2
TK-10 [5] = test: Anticancer activity against human TK-10 cells assessed as cell growth inhibition at 10 uM incubated for 48 hrs by sulforhodamine B assay; format: functional; conditions: read-out: GI
SW-620 = test: Anticancer activity against human SW620 cells assessed as cell growth inhibition at 10 uM incubated for 48 hrs by sulforhodamine B assay; format: functional; conditions: read-out: GI
SK-MEL-28 = test: Anticancer activity against human SK-MEL-28 cells assessed as cell growth inhibition incubated for 48 hrs by sulforhodamine B assay; format: functional; method in brief: as §2
RXF 393 = test: Anticancer activity against human RXF 393 cells assessed as cell growth inhibition incubated for 48 hrs by sulforhodamine B assay; format: functional; method in brief: as §2
M14 = test: Anticancer activity against human M14 cells assessed as cell growth inhibition at 10 uM incubated for 48 hrs by sulforhodamine B assay; format: functional; conditions: read-out: GI; method in brief: as §1
HCC 2998 [6] = test: Anticancer activity against human HCC 2998 cells assessed as cell growth inhibition at 10 uM incubated for 48 hrs by sulforhodamine B assay; format: functional; conditions: read-out: GI; method in brief: as §1
SK-OV-3 [7] = test: Anticancer activity against human SK-OV-3 cells assessed as cell growth inhibition incubated for 48 hrs by sulforhodamine B assay; format: functional
NCI-H226 = test: Anticancer activity against human NCI-H226 cells assessed as cell growth inhibition at 10 uM incubated for 48 hrs by sulforhodamine B assay; format: functional; conditions: read-out: GI; method in brief: as §2
SNB-19 = test: Anticancer activity against human SNB-19 cells assessed as cell growth inhibition at 10 uM incubated for 48 hrs by sulforhodamine B assay; format: functional; conditions: read-out: GI
[8] = Anticancer activity against human CLL cells assessed as reduction in cell viability incubated for 24 hrs by Annexin/PI staining based fluorescence assay; format: functional
Method in brief: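 CLL lymphocytes were taken from patients' peripheral blood (n=3) by Ficoll-Hypaque, suspended in 10% autologous plasma in RPMI, and exposed to 1, 5, 10, 20, 50 and 100 µM. Viability was measured by annexin V/propidium iodide binding. IC50 comes from one representative patient.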

MOLT-4 [9] = test: Anticancer activity against human MOLT-4 cells assessed as cell growth inhibition at 10 uM incubated for 48 hrs by sulforhodamine B assay; format: functional; conditions: read-out: GI; method in brief: as §2
MCF7 = test: Anticancer activity against human MCF7 cells assessed as cell growth inhibition incubated for 48 hrs by sulforhodamine B assay; format: functional; method in brief: as §2
NCI-H23 = test: Anticancer activity against human NCI-H23 cells assessed as cell growth inhibition incubated for 48 hrs by sulforhodamine B assay; format: functional; method in brief: as §2
SN12C = test: Anticancer activity against human SN12C cells assessed inhibition of cell growth after 48 hrs by CellTiter-Glo luminescent assay; format: functional, cell-based; method in brief: as §3
HCT-116 [10] = test: Anticancer activity against human HCT-116 cells assessed as cell growth inhibition at 10 uM incubated for 48 hrs by sulforhodamine B assay; format: functional; conditions: read-out: GI; method in brief: as §1
OVCAR-3 = test: Anticancer activity against human OVCAR-3 cells assessed as cell growth inhibition at 10 uM incubated for 48 hrs by sulforhodamine B assay; format: functional; conditions: read-out: GI; method in brief: as §2
HL-60 = test: Anticancer activity against human HL-60 cells assessed as cell growth inhibition incubated for 48 hrs by sulforhodamine B assay; format: functional; method in brief: as §1
MOLT-4 [11] = test: Anticancer activity against human MOLT-4 cells assessed as cell growth inhibition incubated for 48 hrs by sulforhodamine B assay; format: functional; method in brief: as §2
UACC-257 = test: Anticancer activity against human UACC-257 cells assessed as cell growth inhibition incubated for 48 hrs by sulforhodamine B assay; format: functional
CLL cell = test: Induction of DNA damage in chronic lymphocytic leukemia patient lymphocytes assessed as gamma-H2Ax phosphorylation at Ser139 residue at 10 uM after 24 hrs by FITC-staining based flow cytometry; format: functional; conditions: Homo sapiens
Method in brief: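 Patient CLL lymphocytes, Ficoll-hypaque isolated, in RPMI with 10% autologous plasma, untreated or exposed to 10 µM for 24 h. Cells washed in PBS, fixed in ice-cold 70% ethanol and held at −20 °C. Then permeabilised, stained with FITC anti-H2AX Ser139 antibody and read by flow cytometry.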

GI50 (HCT-116 [1]): 2000 nM
GI50 (HCC 2998 [2]): 2000 nM
IC50 (ACHN): 20000 nM
GI50 (SK-MEL-28): 2000 nM
GI50 (SK-OV-3 [7]): 2000 nM
GI50 (MCF7): 2000 nM
GI50 (NCI-H23): 2000 nM
GI50 (HL-60): 2000 nM
GI50 (MOLT-4 [11]): 2000 nM
Structure (SMILES): COc1cc(CBr)c(B2OC(C)(C)C(C)(C)O2)c(CBr)c1
inhibition of growth at 10 µM (A498): < 50%
inhibition of growth at 10 µM (K562): < 50%
inhibition of growth at 10 µM (NCI-H460): < 50%
inhibition of growth at 10 µM (HOP-92): < 50%
inhibition of growth at 10 µM (COLO 205): < 50%
IC50 (TK-10 [3]): 16200 nM
inhibition of growth at 10 µM (UO-31): < 50%
inhibition of growth at 10 µM (SK-OV-3 [4]): < 50%
inhibition of growth at 10 µM (SF-295): < 50%
inhibition of growth at 10 µM (OVCAR-5): < 50%
inhibition of growth at 10 µM (TK-10 [5]): < 50%
inhibition of growth at 10 µM (SW-620): < 50%
GI50 (RXF 393): 2000 nM
inhibition of growth at 10 µM (M14): < 50%
inhibition of growth at 10 µM (HCC 2998 [6]): < 50%
inhibition of growth at 10 µM (NCI-H226): < 50%
inhibition of growth at 10 µM (SNB-19): < 50%
IC50 [8]: 28400 nM
inhibition of growth at 10 µM (MOLT-4 [9]): < 50%
IC50 (SN12C): 18600 nM
inhibition of growth at 10 µM (HCT-116 [10]): < 50%
inhibition of growth at 10 µM (OVCAR-3): < 50%
GI50 (UACC-257): 2000 nM
Activity (CLL cell): Active
